# Source: PMC5167242 (Neoplasia (New York, N.Y.), 2016)
# Where “and” joins values, the source holds several entries; their conditions need not be identical. Identical values can stand only once.
# How the values were obtained:
# [1] = test system: FGFR1 amplified and FGFR2 amplified or mutated cancer cell lines; assay: cell viability assay; format: cell-based, human
# Procedure, shortened: (§1)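 Cell lines were grown in RPMI with 1% glutamine and 10% FBS. Cells were exposed to test compound (0.01–50 μM; 10 mM DMSO stock) 48 h after seeding. MTS was added 72 h after treatment and read at 490 nm after 2 h incubation. IC50 was calculated by software and reported as arithmetic mean + SEM.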
# [2] = test system: tumor type cell lines with wt FGFR1 and wt FGFR2; assay: cell viability assay; format: cell-based; conditions: Homo sapiens, 72 h
# Procedure, shortened: as §1
# DMS114 cells [3] = assay: cell viability assay; format: cell-based; conditions: Homo sapiens, DMS-114
# Procedure, shortened: as §1
# H1299 cells [4] = assay: cell viability assay; format: cell-based; conditions: Homo sapiens, NCI-H1299
# Procedure, shortened: as §1
# DMS114 cells [5] = assay: cell cycle perturbation, flow cytometry of DNA content, DMS114; format: cell-based, human; conditions: DMS114, 1 μM (IC50); starting at 24 hours and persisting up to 48 hours
# H1299 cells [6] = assay: cell cycle perturbation, flow cytometry of DNA content, H1299; format: cell-based, human; conditions: H1299, 10 μM (IC50); 4, 24, 48 and 72 hours
# DMS114 cells [7] = assay: TUNEL apoptosis assay, DMS114; format: cell-based, human; conditions: DMS114, 1 μM (IC50); 4, 24, 48 and 72 hours
# H1299 cells [8] = assay: TUNEL apoptosis assay, H1299; format: cell-based, human; conditions: H1299, 10 μM (IC50); 4, 24, 48 and 72 hours
# [9] = test system: H1299 (NSCLC) FGFR1 wt xenograft; assay: H1299 xenograft tumor growth; format: in vivo, mice; conditions: for Best T/C%: day 38 after implant
# Procedure, shortened: (§2)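 Female NCr-nu/nu mice (6 weeks old, specific pathogen free) received subcutaneous flank tumor fragments. Tumors were measured by caliper twice weekly, with volume = (length × width²)/2. Best %T/C = (median treated volume / median control volume) × 100.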
# [10] = test system: H1581 (NSCLC) FGFR1 amplified xenograft; assay: H1581 xenograft tumor growth; format: in vivo, mice; conditions: for Best T/C%: day 27 after implant
# Procedure, shortened: as §2
# [11] = test system: DMS114 (SCLC) FGFR1 amplified xenograft; assay: DMS114 xenograft tumor growth; format: in vivo, mice
# Procedure, shortened: as §2
# [12] = test system: MNK45 gastric carcinoma FGFR2 wt xenograft; assay: MNK45 xenograft tumor growth; format: in vivo, mice
# Procedure, shortened: as §2
# [13] = test system: SNU16 gastric carcinoma FGFR2 amplified xenograft; assay: SNU16 xenograft tumor growth; format: in vivo, mice; conditions: day 30 after implant
# Procedure, shortened: as §2
# [14] = test system: HEC1A endometrial carcinoma FGFR2 wt xenograft; assay: HEC1A xenograft tumor growth; format: in vivo, mice; conditions: for Best T/C%: HEC1A
# Procedure, shortened: as §2
# [15] = test system: MFE296 endometrial carcinoma FGFR2 mutated xenograft; assay: MFE296 xenograft tumor growth; format: in vivo, mice
# Procedure, shortened: as §2
# [16] = pharmacokinetics after 12 daily oral doses in lung xenograft bearing mice; format: in vivo; conditions: for tumor/plasma ratio: lung xenografts
# [17] = target: VEGFR1-3 tyrosine kinases; conditions: biochemical assays; cited from earlier work
# [18] = target: PDGFRα/β tyrosine kinases; conditions: biochemical assays; cited from earlier work
# FGFR1-3 tyrosine kinases = conditions: biochemical assays; cited from earlier work
# [19] = after 21 days of treatment, just before the daily oral dose of 10 mg, cited from earlier work
# [20] = test system: breast cancer patients with FGF-aberrant (FGFR1 and/or FGF3/4/19 gene amplified) tumors; conditions: among 12 breast cancer patients with FGF-aberrant tumors; cited from earlier work
# [21] = NCr-nu/nu, mouse, tumor and plasma, po
smiles,measurement,setting,value
CNC(=O)c1cccc2cc(Oc3ccnc4cc(OCC5(N)CC5)c(OC)cc34)ccc12 [lucitanib],IC50 lower in FGFR2 amplified or mutated cell lines than in FGFR2 wt cells,[1]; FGFR2 amplified or mutated cell lines vs FGFR2 wt cells,10 fold
same,IC50,"[1]; Homo sapiens, 72 h",45 to 3160 nM
same,IC50,[2],3000 to 23000 nM
same,IC50,DMS114 cells [3],1000 nM
same,IC50,H1299 cells [4],10000 nM
same,perturbation of the cell cycle,DMS114 cells [5],G1 block
same,perturbation of the cell cycle,H1299 cells [6],late S-G2/M blockade
same,apoptosis by TUNEL assay,DMS114 cells [7],no apoptosis was detected
same,apoptosis by TUNEL assay,H1299 cells [8],no apoptosis was detected
same,Best T/C%,"[9]; H1299, 2.5 mg/kg orally daily for 30 days",55 (38) %
same,Best T/C%,"[9]; H1299, 5 mg/kg orally daily for 30 days",41% and 41 (38) %
same,Best T/C%,"[9]; H1299, 10 mg/kg orally daily for 30 days",28 (38) %
same,Best T/C%,"[9]; H1299, 20 mg/kg orally daily for 30 days",24 (38) %
same,tumor regressions,"[9]; H1299 lung xenograft, any dose schedule, best effect tumor stabilization",No tumor regressions
same,Best T/C%,"[10]; H1581, 2.5 mg/kg orally daily for 30 days",46 (27) %
same,Best T/C%,"[10]; H1581, 5 mg/kg orally daily for 30 days",24% and 24 (27) %
same,Best T/C%,"[10]; H1581, 10 mg/kg orally daily for 30 days",21 (27) %
same,Best T/C%,"[10]; H1581, 20 mg/kg orally daily for 30 days",16 (27) %
same,tumor regressions,"[10]; H1581 lung xenograft, any dose schedule, best effect tumor stabilization",No tumor regressions
same,Best T/C%,"[11]; DMS114, 2.5 mg/kg orally daily for 30 days, day 44 after implant",45 (44) %
same,Best T/C%,"[11]; DMS114, 5 mg/kg orally daily for 30 days, day 46 after implant",20% and 20 (46) %
same,Best T/C%,"[11]; DMS114, 10 mg/kg orally daily for 30 days, day 44 after implant",16 (44) %
same,Best T/C%,"[11]; DMS114, 20 mg/kg orally daily for 30 days, day 44 after implant",12 (44) %
same,tumor regressions,"[11]; DMS114 lung xenograft, any dose schedule, best effect tumor stabilization",No tumor regressions
same,Best T/C%,"[12]; MNK45, 2.5 mg/kg orally daily for 30 days, day 28 after implant",22 (28) %
same,Best T/C%,"[12]; MNK45, 5 mg/kg orally daily for 30 days, day 28 after implant",12 (28) %
same,Best T/C%,"[12]; MNK45, 10 mg/kg orally daily for 30 days, day 32 after implant",10 (32) %
same,Best T/C%,"[12]; MNK45, 20 mg/kg orally daily for 30 days, day 32 after implant",7 (32) %
same,tumor regressions,"[12]; MNK45 wt FGFR2, 20 mg/kg (data not shown)",3 out of 10 mice
same,Best T/C%,"[13]; SNU16, 2.5 mg/kg orally daily for 30 days",40 (30) %
same,Best T/C%,"[13]; SNU16, 5 mg/kg orally daily for 30 days",32 (30) %
same,Best T/C%,"[13]; SNU16, 10 mg/kg orally daily for 30 days",16 (30) %
same,Best T/C%,"[13]; SNU16, 20 mg/kg orally daily for 30 days",14 (30) %
same,tumor regressions,"[14]; HEC1A wt FGFR2, 20 mg/kg (data not shown)",2 out of 10 mice
same,Best T/C%,"[14]; 2.5 mg/kg orally daily for 30 days, day 45 after implant",29 (45) %
same,Best T/C%,"[14]; 5 mg/kg orally daily for 30 days, day 47 after implant",17 (47) %
same,Best T/C%,"[14]; 10 mg/kg orally daily for 30 days, day 45 after implant",12 (45) %
same,Best T/C%,"[14]; 20 mg/kg orally daily for 30 days, day 49 after implant",10 (49) %
same,Best T/C%,"[15]; MFE296, 2.5 mg/kg orally daily for 30 days, day 28 after implant",36 (28) %
same,Best T/C%,"[15]; MFE296, 5 mg/kg orally daily for 30 days, day 25 after implant",34 (25) %
same,Best T/C%,"[15]; MFE296, 10 mg/kg orally daily for 30 days, day 30 after implant",22 (30) %
same,Best T/C%,"[15]; MFE296, 20 mg/kg orally daily for 30 days, day 25 after implant",17 (25) %
same,tumor/plasma ratio,[16]; 4 hours after the last of 12 daily oral doses,2.5
same,tumor/plasma ratio,[16]; 24 hours after the last of 12 daily oral doses,24.8
same,tumor drug concentration at 4 hours relative to in vitro IC50,"[16]; FGFR1 amplified H1581 and DMS114 tumors, higher than IC50 values",3 to 26 fold
same,Kp at 4 h,[16]; [21],2.5 ± 0.7
same,Kp at 24 h,[16]; [21],24.8 ± 7.4
same,Kd,[17],< 100 nM
same,Kd,[18],< 100 nM
same,Kd,FGFR1-3 tyrosine kinases,< 100 nM
same,tumor drug concentration relative to concomitant plasma drug concentration,[19],25 fold
same,tumor drug concentration,[19]; breast cancer biopsy from a person,11 µM
same,confirmed objective RECIST responses,[20],4
same,unconfirmed objective RECIST responses,[20],2
